Screening data from PubChem.
hIAP activ: increases human intestinal alkaline phosphatase activity; purified human IAP, CDP-Star luminescence, 30 min; hits give high values; 1 = vehicle-only enzyme, 0 = enzyme-free background; activation factor at 10 µM; hit rate 0.16% among 330,000; AID 2524;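 active = activation factor of the enzyme at least 2-fold when tested at 20 µM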
Target sequence (P09923 whole entry, looked up): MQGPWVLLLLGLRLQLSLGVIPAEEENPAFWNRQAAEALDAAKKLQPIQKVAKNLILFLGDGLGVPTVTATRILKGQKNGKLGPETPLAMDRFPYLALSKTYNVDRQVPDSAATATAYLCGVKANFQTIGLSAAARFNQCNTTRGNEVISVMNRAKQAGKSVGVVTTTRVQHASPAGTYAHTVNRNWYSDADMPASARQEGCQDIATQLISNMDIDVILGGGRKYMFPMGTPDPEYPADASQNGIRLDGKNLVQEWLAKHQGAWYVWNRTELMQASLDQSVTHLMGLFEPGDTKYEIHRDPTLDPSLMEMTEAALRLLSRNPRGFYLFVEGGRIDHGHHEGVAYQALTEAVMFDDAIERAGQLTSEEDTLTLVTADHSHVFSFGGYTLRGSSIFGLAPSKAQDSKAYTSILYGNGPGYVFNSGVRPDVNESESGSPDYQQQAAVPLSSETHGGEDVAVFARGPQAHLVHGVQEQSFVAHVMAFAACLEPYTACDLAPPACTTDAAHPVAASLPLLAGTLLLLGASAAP
hIAP inh: blocks human intestinal alkaline phosphatase; P09923; hit rate 0.12% among 330,000; inhibition, % at 10 µM; purified IAP, CDP-Star luminescence, 30 min;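 active = inhibition reaching a set limit with compound at 10 µM in the primary screen, cut at about 35% in these data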;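 also: plate controls were DMSO wells with enzyme for no effect and no-enzyme buffer wells for full effect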
bIAP act: intestinal alkaline phosphatase (bovine) activation; purified bovine IAP, CDP-star luminescence, 30 min; hits give high values; fold of DMSO-control signal, blank-subtracted; activation factor at 20 µM; hit rate 0.17% among 200,000;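 active = activation factor of 2 or more at 20 µM, a signal rise over negative controls twice the positive control's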
mIAP activ: mouse IAP activation; muIAP, CDP-Star luminescence, 30 min; hits give high values; 1 = vehicle-only enzyme signal, 0 = enzyme-free wells; activation factor at 10 µM; hit rate 0.24% among 330,000;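 active = activation factor of at least 2 at 20 µM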
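System: mouse IAP enzyme. Reagent: CDP-Star chemiluminescent phosphatase substrate. Benchmarks: DMSO wells, no-enzyme wells. Times: 30 min enzyme-substrate-compound incubation at room temperature. Detection: luminescence from enzymatic CDP-Star hydrolysis. Doses: test compounds delivered from DMSO solution.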
mIAP block: blocks mouse intestinal alkaline phosphatase; hit rate 0.2% among 330,000; inhibition, % at 10 µM; purified mouse IAP, CDP-Star luminescence, 30 min;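 active = inhibition of at least 40% at 10 µM in the primary screen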;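 also: plate controls were DMSO with enzyme for no effect and no enzyme wells for full effect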
bIAP inh: intestinal alkaline phosphatase (bovine) inhibition; 190,000 tested, under 10 active; purified bovine IAP, CDP-star luminescence, 30 min; inhibition, % at 20 µM; AID 1019;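 active = over 50% inhibition of intestinal alkaline phosphatase at 20 µM in the single-dose screen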
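System: Purified bovine intestinal alkaline phosphatase (IAP) enzyme | Input: IAP diluted 1/65,000,000 in the well | Also added: CDP-star chemiluminescent phosphatase substrate, 30 µM final | Dosing: 20 µM single dose | Times: Enzyme reaction for 30 min at room temperature | Detection: Luminescence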
hIAP act conf: human IAP activation confirmation | AID 434926 | purified IAP, CDP-Star luminescence, 30 min; hits give low values | hit rate 10% among 880 | activation (%Activity, negative = activation), % at 8.3 µM | shares compounds with hIAP activ;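 active = at least twofold enzyme activation in any of six single-dose repeats, which the averaged readout prints as negative percent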
* hit, by the source's call; . = no result given. An excerpt weighted towards active compounds, which were near 0.79% of everything screened.

SMILES	hIAP activ	hIAP inh	bIAP act	mIAP activ	mIAP block	bIAP inh	hIAP act conf
O=C(c1cnn2c(C(F)(F)F)cc(-c3ccc(Br)cc3)nc12)N1CCOCC1	.	.	1	.	.	-1	.
Cc1csc2c(N3CCN(C(=O)NC(C)(C)C)CC3)ncnc12	0.97	2	.	0.99	1	.	.
COc1ccc(C=C2C(=O)c3ccccc3C2=O)cc1O	0.55	45*	0.3	0.77	23	.	56
CCOC(=O)C1=C(C)N=c2s/c(=C\c3ccc(O)c([N+](=O)[O-])c3)c(=O)n2C1c1ccccc1OC (configuration not stated)	0.76	24	.	0.73	27	.	.
CC(=O)NS(=O)(=O)c1ccc(NC(=O)C(C)NS(=O)(=O)/C=C/c2ccccc2)cc1 (configuration not stated)	1	0	.	1.1	-8	.	.
O=C1CC(=O)N(Cc2cccs2)C(=O)N1	0.86	14	1	0.99	1	4	.
C/C(=N\NC(=O)c1ccccc1F)c1cccc(NC(=O)c2ccc(C)cc2)c1	1	-4	.	0.98	2	.	.
Cc1ccc2c(c1)Oc1ccc([N+](=O)[O-])cc1C(=O)N2	2.4*	-137	0.9	0.9	10	6	-37
Oc1c(N=Nc2ccccc2)sc2ccccc12	0.62	38*	.	0.68	32	.	14
O=C(COC(=O)C1=COCCO1)Nc1cc(C(F)(F)F)ccc1Cl	1	0	.	1.1	-11	.	.
CC(C)c1ccc(NC(=O)c2cccc(Br)c2)cc1	2.4*	-145	0.8	1	-1	18	-13
Cc1ccsc1/C=N/Nc1ncnc2nc[nH]c12	2.3*	-126	1.2	0.97	3	-24	-11
O=C(Nc1cccc(C(=O)Nc2cccc(Br)c2)c1)c1ccccc1	1	-4	.	1	-3	.	.
CCc1ccccc1NC(=O)CSc1nc2n[nH]c(C)c2c(=N)n1-c1ccc(OC)cc1	.	.	0.9	.	.	7	.
Cc1nn2c(C(F)(F)F)cc(-c3ccc(Cl)cc3)nc2c1C(=O)N1CCOCC1	2.8*	-177	0.9	1	-2	8	8
Cc1ccccc1C(=O)Nc1ccnn1C1CCN(C(=O)c2cnsn2)CC1	0.92	8	.	1.1	-9	.	.
COc1ccccc1C1=NN(C2=NN=C(N)Cc3ncnn32)C(O)(C(F)(F)F)C1 (configuration not stated)	2.8*	-177	1.4	0.84	16	-43	45
Nc1ccc(-c2c3ccc(=O)cc-3oc3cc(O)ccc23)cc1C(=O)O	0.64	36*	.	0.74	26	.	64
Brc1ccc2[nH]c3c(NCc4ccccn4)ncnc3c2c1	1.2	-23	.	1.2	-22	.	.
CC(=O)Nc1csc2ccccc12	0.99	1	1	0.98	2	-4	.
CC(C)CCNc1ncnc2c1nnn2Cc1ccccc1Cl	0.2	80*	0.9	0.96	4	7	40
Cc1cccc(OCC(=O)NNC(=O)c2ccc3nc[nH]c3c2)c1	2.4*	-136	.	1	0	.	-117*
CS(=O)(=O)Cc1ccc(C(=O)NNC(=O)c2cc(-c3ccccc3)n[nH]2)cc1	1.3	-26	.	0.79	21	.	.
COc1ccc(C(=O)Nc2cccc(C)c2)cc1S(=O)(=O)N1CCOCC1	0.87	13	1.1	0.98	2	-6	.
CC(C)(C)c1cn(-c2ccc(F)cc2)c(=S)[nH]1	0.65	35*	0.6	0.97	3	38	3
SMILES	hIAP activ	hIAP inh	bIAP act	mIAP activ	mIAP block	bIAP inh	hIAP act conf
CCNC(=S)NNC(=O)CSc1nc2ccccc2[nH]1	2.4*	-143	1.3	1.1	-10	-29	-30
CCOC(=O)C1CCN(CC(=O)c2ccc(O)c(C)c2O)CC1	1.2	-22	.	0.98	2	.	.
CCc1cc2ccc(C)cc2nc1SCC(=O)N1CCN(C(=O)c2ccco2)CC1	2.1*	-105	0.9	0.91	9	6	-37
O=C1C=C(N2CCOCC2)c2ccccc2C1=O	0.55	45*	.	1	-4	.	3
Cc1cc(C(=O)Cn2cnc3ccccc3c2=O)c(C)n1C1CC1	1	0	.	1.1	-6	.	.
Cc1ccccc1OCCC(=O)OCC(=O)NNC(=O)c1cccs1	1	-2	.	0.8	20	.	.
CC(C)CC(C(=O)NC1CCCCC1)N(Cc1ccccc1)C(=O)c1snc(C(N)=O)c1N (configuration not stated)	0.85	15	.	1.1	-6	.	.
COc1cc(CN2CCC(n3nccc3NC(=O)CCCc3ccccc3)CC2)ccc1F	2*	-101	.	1.7	-72	.	41
COC(=O)c1ccc(N2NC(=O)/C(=C/c3cc(OC)c(O)c(OC)c3)C2=O)cc1	0.63	37*	.	0.87	13	.	-48
COCC(=O)N1CCC(Oc2ccc(C(=O)NCc3cc(C)no3)cc2)CC1	0.64	36*	.	1.1	-6	.	-4
S=C(Nc1ccc(Nc2ccccc2)cc1)NC1CCCCCC1	1	-3	0.9	1.2	-19	11	.
Cn1nc(-c2ccccc2)cc1NS(=O)(=O)c1ccc(C#N)cc1	0.93	7	.	1	0	.	.
O=C(c1sc2cc(Cl)ccc2c1Cl)N1CCN(CCc2ccccn2)CC1	1	0	.	0.95	5	.	.
Cc1ccc(NC2=NC3(CCCC3)N=C(N)N2)c(C)c1	1.1	-7	1.1	1	-3	-10	.
Cc1[nH]n(-c2nc(-c3ccccc3)cc(=O)[nH]2)c(=O)c1CCO	0.38	62*	0.6	0.88	12	35	47
O=C(c1cccc(NC2=NC3CS(=O)(=O)CC3S2)c1)N1CCN(c2ncccn2)CC1 (configuration not stated)	0.95	5	.	1.2	-17	.	.
CCN(CC)C(=O)N1CCN(c2c([N+](=O)[O-])c(=O)oc3ccccc23)CC1	0.92	8	.	1.1	-8	.	.
Cc1cc(C)cc(NC(=O)CN(C)CC(=O)N(CC(C)C)c2c(N)n(CC(C)C)c(=O)[nH]c2=O)c1	1	-2	.	0.97	3	.	.
COc1ccc(C(C)NC(=S)NC2CCCC2)cc1OC (configuration not stated)	1	-4	0.9	1.1	-10	10	.
O=C1/C(=C\c2ccco2)NC(=S)N1c1ccccc1	1.3	-26	0.9	0.72	28	12	.
CN(C(=O)c1ccncc1)c1ccccc1	1.1	-6	.	1	0	.	.
CCn1c2ccccc2c2cc(/C=N/n3c(-c4cc(C)[nH]n4)n[nH]c3=S)ccc21	2.1*	-106	.	1.1	-9	.	14
Cc1cc(C(=O)NNC(=O)COc2ccccc2Cl)n[nH]1	3.1*	-214	.	0.88	12	.	8
